Reference: ChEMBL document CHEMBL4627265, “Optimization of 8-oxoadenines with toll-like-receptor 7 and 8 activity” (Bioorg Med Chem Lett, 2020)
Activity calls are given as the source filed them. The rule behind the calls is not given here.

Tests used:
Assay type in all cases: cell-based
Toll-like receptor 7 = target: T1, Toll-like receptor 7 (Homo sapiens, UniProt Q9NYK1); assay: Agonist activity at human TLR7 expressed in HEK293 cells assessed as induction of NFKappaB activity after 24 hrs by SEAP reporter gene assay
T1 sequence (Q9NYK1 whole entry): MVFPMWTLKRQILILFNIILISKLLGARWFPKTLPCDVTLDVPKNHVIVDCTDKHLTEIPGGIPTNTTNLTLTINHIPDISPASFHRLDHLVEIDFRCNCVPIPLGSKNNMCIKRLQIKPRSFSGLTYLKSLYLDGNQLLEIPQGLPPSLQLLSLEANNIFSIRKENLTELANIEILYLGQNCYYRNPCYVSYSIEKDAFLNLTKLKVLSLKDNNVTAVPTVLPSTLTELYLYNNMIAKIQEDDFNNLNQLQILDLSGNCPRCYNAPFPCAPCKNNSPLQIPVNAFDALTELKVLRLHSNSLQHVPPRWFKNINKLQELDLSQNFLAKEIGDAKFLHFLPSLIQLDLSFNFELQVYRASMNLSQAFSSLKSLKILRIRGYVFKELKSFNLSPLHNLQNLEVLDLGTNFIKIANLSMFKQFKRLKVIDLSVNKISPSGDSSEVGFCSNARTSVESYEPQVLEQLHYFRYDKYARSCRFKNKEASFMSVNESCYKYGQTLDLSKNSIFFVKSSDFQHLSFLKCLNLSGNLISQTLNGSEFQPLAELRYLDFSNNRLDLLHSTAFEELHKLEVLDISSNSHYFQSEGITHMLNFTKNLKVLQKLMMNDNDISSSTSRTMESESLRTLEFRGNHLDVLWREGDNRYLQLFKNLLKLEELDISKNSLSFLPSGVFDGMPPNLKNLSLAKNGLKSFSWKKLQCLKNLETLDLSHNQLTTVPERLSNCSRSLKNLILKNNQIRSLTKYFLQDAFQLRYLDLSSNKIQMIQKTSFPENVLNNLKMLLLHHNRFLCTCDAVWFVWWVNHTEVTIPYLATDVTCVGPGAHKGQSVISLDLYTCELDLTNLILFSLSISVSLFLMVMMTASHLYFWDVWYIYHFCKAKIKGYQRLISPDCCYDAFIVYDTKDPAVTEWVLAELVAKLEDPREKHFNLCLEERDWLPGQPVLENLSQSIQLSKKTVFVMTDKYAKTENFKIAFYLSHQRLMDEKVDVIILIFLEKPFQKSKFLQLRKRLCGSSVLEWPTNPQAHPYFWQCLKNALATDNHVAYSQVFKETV
Procedure, shortened: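 HEK293 cells stably transfected with hTLR7 or hTLR8 plus an NFκB-driven SEAP reporter, treated 24 h with compound over a μM range; SEAP secretion read out. EC50 as mean ± SD of three (TLR7) or four (TLR8) independent experiments.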

[1] = target: T2, Toll-like receptor 9 (Homo sapiens) (UniProt Q9NR96); assay: Agonist activity at human TLR9 expressed in HEK293 cells by SEAP reporter gene assay
T2 sequence (whole entry): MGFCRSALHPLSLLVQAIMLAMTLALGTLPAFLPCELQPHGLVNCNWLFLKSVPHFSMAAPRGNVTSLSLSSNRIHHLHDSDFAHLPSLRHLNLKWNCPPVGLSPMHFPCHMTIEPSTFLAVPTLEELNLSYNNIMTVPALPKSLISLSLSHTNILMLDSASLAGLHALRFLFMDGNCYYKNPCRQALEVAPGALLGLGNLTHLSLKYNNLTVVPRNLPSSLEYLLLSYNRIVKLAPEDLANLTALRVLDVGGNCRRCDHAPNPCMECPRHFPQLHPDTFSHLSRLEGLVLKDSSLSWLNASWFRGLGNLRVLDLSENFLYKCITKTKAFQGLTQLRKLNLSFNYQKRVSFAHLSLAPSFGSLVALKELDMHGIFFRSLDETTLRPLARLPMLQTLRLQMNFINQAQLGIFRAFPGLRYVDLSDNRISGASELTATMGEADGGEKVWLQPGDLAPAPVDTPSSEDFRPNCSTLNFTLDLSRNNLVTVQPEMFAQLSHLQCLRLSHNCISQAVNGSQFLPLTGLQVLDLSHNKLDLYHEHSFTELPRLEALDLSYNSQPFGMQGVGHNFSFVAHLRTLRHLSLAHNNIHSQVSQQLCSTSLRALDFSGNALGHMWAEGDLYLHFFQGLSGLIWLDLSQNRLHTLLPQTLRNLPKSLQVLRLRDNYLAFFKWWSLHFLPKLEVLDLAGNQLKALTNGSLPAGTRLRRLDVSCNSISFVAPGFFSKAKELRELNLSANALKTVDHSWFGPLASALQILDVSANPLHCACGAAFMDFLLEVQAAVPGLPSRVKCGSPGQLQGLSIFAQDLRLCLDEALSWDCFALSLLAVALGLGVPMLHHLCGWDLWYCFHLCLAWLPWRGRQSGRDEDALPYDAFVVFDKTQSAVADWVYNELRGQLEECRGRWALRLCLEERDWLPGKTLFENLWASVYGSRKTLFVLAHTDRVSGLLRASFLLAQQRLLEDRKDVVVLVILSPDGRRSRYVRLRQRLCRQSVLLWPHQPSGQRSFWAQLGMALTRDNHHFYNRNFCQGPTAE

[2] = target: T3, Toll-like receptor 7 (Homo sapiens) (UniProt Q9NYK1); assay: Agonist activity at TLR7 in human PBMC assessed as induction of plasmacytoid dendritic cell maturation by measuring CD86 level at 0.1 uM after 6 hrs by flow cytometry
T3 sequence (whole entry): T1 sequence (Q9NYK1 whole entry)
Procedure, shortened: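 hPBMCs stimulated 6 h at a single 0.1 μM dose; HLA-DR, MHC-I, CD80 and CD86 on mDCs and pDCs measured by flow cytometry, expressed as fold change versus unstimulated cells. Mean ± SD of three independent experiments in three different donors.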

EC50 (Toll-like receptor 7): > 500 µM
Activity [1]: inactive
Activity [2]: inactive
SMILES: Nc1nc(OCCCCO)nc2c1[nH]c(=O)n2CC1CCNCC1
